# Laboratory results: ChEMBL document CHEMBL1123619, “Isothiourea derivatives of 6-phenyl-2,3,5,6-tetrahydroimidazo[2,1-b]thiazole with broad-spectrum anthelmintic activity” (J Med Chem, 1987)
# Experiments:
# [1] = test system: Felis catus; test: Antihelmethic activity expressed as the percentage of worms eliminated in the feces in cat tapeworm at peroral dose of 30 mg/kg; worms expelled and no futher segments appeared in the feces for the duration of the test; assay type: functional, organism-based; parameters: dose 30 mg/kg
# [2] = test system: Mus musculus; test: Nematocidal activity against Nematospiroides dubius induced necropsy in mouse, after oral administration of 100 mg/kg; assay type: functional
# Outline: (§1)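 Seven-week-old female LACA mice infected orally with 100 N. dubius L3 larvae; single gavage dose given at day 10 of infection, groups of four mice; necropsy 4 days later; percent activity from worm burdens of treated versus untreated groups.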
# [3] = test system: Ovis aries; test: Antihelmethic activity expressed as the percentage of worms eliminated in the feces in sheep small intestine at peroral dose of 30 mg/kg against Cooperia curticei; assay type: functional; details: route oral
# Outline: (§2)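 Sheep given a single dose, oral or subcutaneous. Total daily feces collected for 4 days after treatment and examined for expelled worms. Necropsy at day 7 after dosing; lungs, liver and gastrointestinal tract removed and remaining worms identified. Activity calculated by comparing worms passed in feces with those remaining at autopsy. Single animals per test unless otherwise indicated.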
# [4] = test system: Ovis aries; test: Antihelmethic activity expressed as the percentage of worms eliminated in the feces in sheep small intestine at peroral dose of 15 mg/kg against Nematodirus species; assay type: functional; details: route oral; outline: as §2
# [5] = test system: Ovis aries; test: Antihelmethic activity expressed as the percentage of worms eliminated in the feces in sheep abomasum at peroral dose of 30 mg/kg against Trichostrongylus axei; assay type: functional; details: route oral; outline: as §2
# [6] = test system: Ovis aries; test: Antihelmethic activity expressed as the percentage of worms eliminated in the feces in sheep small intestine at peroral dose of 15 mg/kg against Cooperia curticei; assay type: functional; details: route oral; outline: as §2
# [7] = test system: Ovis aries; test: Antihelmethic activity expressed as the percentage of worms eliminated in the feces in sheep small intestine at peroral dose of 15 mg/kg against Bunostomum trigonocephalum.; assay type: functional; details: route oral; outline: as §2
# [8] = test system: Ovis aries; test: Antihelmethic activity expressed as the percentage of worms eliminated in the feces in sheep small intestine at subcuteneous dose of 30 mg/kg against Strongyloides papillosus; assay type: functional; outline: as §2
# [9] = test system: Mus musculus; test: Nematocidal activity against Nematospiroides dubius induced necropsy in mouse, after oral administration of 100 mg/kg of the compound; assay type: functional; outline: as §1
# [10] = test system: Ovis aries; test: Antihelmethic activity expressed as the percentage of worms eliminated in the feces in sheep large bowel at peroral dose of 30 mg/kg against Oesophagostomum columbianum.; assay type: functional; details: route oral; outline: as §2
# [11] = organism: Ovis aries; test: (§3) Antihelmethic activity expressed as the percentage of worms eliminated in the feces in sheep species.; assay type: functional
# Outline: (§4)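 Sheep; total daily faeces collected for 4 days after treatment and searched for expelled worms; necropsy 7 days post-dose with lungs, liver and GI tract examined and worms identified; activity from worms passed in faeces versus worms remaining in host at autopsy.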
# [12] = test system: Ovis aries; test: Antihelmethic activity expressed as the percentage of worms eliminated in the feces in sheep large bowel at peroral dose of 15 mg/kg against Oesophagostomum columbianum.; assay type: functional; details: route oral; outline: as §2
# [13] = test system: Ovis aries; test: Antihelmethic activity expressed as the percentage of worms eliminated in the feces in sheep […] at peroral dose of 15 mg/kg against Liver fluke Fasciola hepatica.; assay type: functional; details: route oral
# [14] = test system: Ovis aries; test: Anthelmintic activity against adult liver fluke (Fasciola hepatica) in sheep, after peroral administration of 20 mg/kg was determined; assay type: functional; details: route oral
# Outline: (§5)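 Sheep dosed with a single oral dose. Fecal fluke egg output monitored after treatment. Animals necropsied only if the fecal egg count fell. Postmortem Fasciola hepatica burdens compared with untreated control sheep (mean of 10 controls). Single animals per test unless otherwise indicated, with group size given in parentheses. I denotes no effect on fecal fluke egg output.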
# [15] = test system: Ovis aries; test: Antihelmethic activity expressed as the percentage of worms eliminated in the feces in sheep large bowel at peroral dose of 30 mg/kg against Trichuris ovis.; assay type: functional; details: route oral; outline: as §2
# [16] = test system: Ovis aries; test: Antihelmethic activity expressed as the percentage of worms eliminated in the feces in sheep large bowel at peroral dose of 15 mg/kg against Lungworm Dictyocaulus filaria.; assay type: functional; details: route oral; outline: as §2
# [17] = test system: Ovis aries; test: Antihelmethic activity expressed as the percentage of worms eliminated in the feces in sheep small intestine at peroral dose of 30 mg/kg against Bunostomum trigonocephalum.; assay type: functional; details: route oral; outline: as §2
# [18] = test system: Ovis aries; test: Antihelmethic activity expressed as the percentage of worms eliminated in the feces in sheep […] at subcuteneous dose of 30 mg/kg against Liver fluke Fasciola hepatica.; assay type: functional
# [19] = test system: Ovis aries; test: Antihelmethic activity expressed as the percentage of worms eliminated in the feces in sheep large bowl at peroral dose of 15 mg/kg against chabertia ovina.; assay type: functional; details: route oral; outline: as §2
# [20] = organism: Ovis aries; test: as §3; assay type: functional; outline: as §4; remark: listed apart in the source
# [21] = test system: Mus musculus; test: Nematocidal activity against Nematospiroides dubius induced necropsy in mouse, after oral administration of 12.5 mg/kg of the compound; assay type: functional
# Outline: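 Female LACA mice (7 weeks) infected orally with 100 N. dubius L3 larvae; single oral dose as solution in PEG 400 on infection day 10, four mice per group; necropsied 4 days later; percent activity by comparing treated and untreated worm burdens.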
# [22] = test system: Mus musculus; test: Nematocidal against Nematospiroides dubius in mouse was determined at 25 mg/kg peroral dose of compound; assay type: functional; details: route oral; outline: as §1
# [23] = test system: Ovis aries; test: Antihelmethic activity expressed as the percentage of worms eliminated in the feces in sheep abomasum at peroral dose of 15 mg/kg against Trichostrongylus axei; assay type: functional; details: route oral; outline: as §2
# [24] = test system: Mus musculus; test: Nematocidal activity against Nematospiroides dubius induced necropsy in mouse, after oral administration of 25 mg/kg of the compound; assay type: functional; outline: as §1
# [25] = test system: Ovis aries; test: Antihelmethic activity expressed as the percentage of worms eliminated in the feces in sheep small intestine at peroral dose of 15 mg/kg against Strongyloides papillosus; assay type: functional; details: route oral; outline: as §2
# [26] = test system: Mus musculus; test: Nematocidal activity against Nematospiroides dubius induced necropsy in mouse, after oral administration of 50 mg/kg of the compound; assay type: functional; outline: as §1
# [27] = test system: Ovis aries; test: Antihelmethic activity expressed as the percentage of worms eliminated in the feces in sheep small intestine at peroral dose of 30 mg/kg against Nematodirus species; assay type: functional; details: route oral; outline: as §2
# [28] = test system: Ovis aries; test: Antihelmethic activity expressed as the percentage of worms eliminated in the feces in sheep small intestine at peroral dose of 15 mg/kg against Capillaria species.; assay type: functional; details: route oral; outline: as §2
# [29] = test system: Ovis aries; test: Antihelmethic activity expressed as the percentage of worms eliminated in the feces in sheep small intestine at peroral dose of 15 mg/kg against Trichostrongylus axei; assay type: functional; details: route oral; outline: as §2
# [30] = test system: Ovis aries; test: Antihelmethic activity expressed as the percentage of worms eliminated in the feces in sheep abomasum at subcuteneous dose of 30 mg/kg against Trichostrongylus axei; assay type: functional; outline: as §2
# [31] = test system: Fasciola hepatica; test: Anthelmintic activity against adult liver fluke (Fasciola hepatica) in sheep following 30 mg/kg p.o.; assay type: functional; details: route oral; outline: as §5
# [32] = test system: Heligmosomoides polygyrus; test: Nematocidal activity against Nematospiroides dubius induced necropsy in mouse, oral administration 200 mg/kg; assay type: functional; outline: as §1
# [33] = organism: Ovis aries; test: as §3; assay type: functional; outline: as §4; remark: listed apart in the source
# [34] = test system: Ovis aries; test: Antihelmethic activity expressed as the percentage of worms eliminated in the feces in sheep large bowel at peroral dose of 30 mg/kg against Lungworm Dictyocaulus filaria.; assay type: functional; details: route oral; outline: as §2
# [35] = test system: Ovis aries; test: Antihelmethic activity expressed as the percentage of worms eliminated in the feces in sheep small intestine at subcuteneous dose of 30 mg/kg against Nematodirus species; assay type: functional; outline: as §2
# [36] = test system: Ovis aries; test: Toxic activity expressed as the percentage against liver fluke in the sheep at 30 mg/kg peroral administration of dose; assay type: ADME, organism-based; parameters: dose 30 mg/kg, route oral; details: in vivo, po
# Outline: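 Fasciola hepatica in sheep, controlled test; animals necropsied only when fecal egg count fell; postmortem fluke burdens compared with untreated control sheep (10 controls).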
# [37] = test system: Ovis aries; test: Antihelmethic activity expressed as the percentage of worms eliminated in the feces in sheep large bowel at peroral dose of 30 mg/kg against chabertia ovina.; assay type: functional; details: route oral; outline: as §2
# [38] = test system: Ovis aries; test: Antihelmethic activity expressed as the percentage of worms eliminated in the feces in sheep large bowel at peroral dose of 15 mg/kg against Trichuris ovis.; assay type: functional; details: route oral; outline: as §2
structure (smiles),measurement,setting,value
CS/C(=N\c1cccc(C2CN3CCSC3=N2)c1)Nc1ccc(C#N)cc1 (centres undefined),Activity,[1],no toxic symptoms
same,Reduction,[2],99%
same,Activity,[3],100%
same,Activity,[4],100%
same,Activity,[5],100%
same,Activity,[6],99%
same,Activity,[7],100%
same,Activity,[8],100%
same,Activity,[9],100%
same,Activity,[10],93%
same,Activity,[11],100%
same,Activity,[12],100%
same,Activity,[13],100%
same,Activity,[14],89%
same,Activity,[15],100%
same,Activity,[16],100%
same,Activity,[17],100%
same,Activity,[18],100%
same,Activity,[19],99%
same,Activity,[20],95%
same,Activity,[21],28%
same,Activity,[22],68
same,Activity,[23],92%
same,Activity,[24],68%
same,Activity,[25],100%
same,Activity,[26],99%
same,Reduction,[26],74%
same,Activity,[27],73%
same,Activity,[28],0%
same,Activity,[29],100%
same,Activity,[30],100%
same,Activity,[31],97%
same,Reduction,[32],100%
same,Activity,[33],100%
same,Activity,[34],100%
same,Activity,[35],100%
same,Activity,[36],97%
same,Activity,[37],100%
same,Activity,[38],100%
